Source: ChEMBL document CHEMBL2146472, “Identification and development of the 1,4-benzodiazepin-2-one and quinazoline-2,4-dione scaffolds as submicromolar inhibitors of HAT” (2012)
≈ marks a conversion by molar mass, not a printed value. Calls of active or inactive are those of the source. The rule behind the calls is not given here.

Each compound was assayed on Trypanosoma brucei brucei (assay: Antitrypanosomal activity against bloodstream form of Trypanosoma brucei brucei S427 after 48 hrs by Alamar Blue assay). Details: not given.
Type: functional
Procedure, shortened: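 T. b. brucei S427 cultured in HMI-9 with 20% […] FCS, 37 °C, 5% CO2. Compounds from 0.1 M DMSO stocks diluted in HMI-9 (top wells 50, 200 or 400 μM), serially diluted; cells added at 2 × 10⁴ cells/mL. 48 h incubation, then resazurin (Alamar Blue) for further 24 h; fluorescence ex 530/em 590 nm. MIC determined in duplicate.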
CN1C(=O)CN(CC2CCNCC2)C(=O)c2cc(Cl)ccc21 was tested, and the MIC was “inactive”.
For CN1C(=O)CN(CC2CCNCC2)C(=O)c2ccccc21, the MIC was “inactive”.
O=C(O)CN1C(=O)CN(CC2CCCCC2)C(=O)c2cc(Cl)ccc21 was tested, and the MIC was “inactive”.
In the case of O=C(O)CN1C(=O)CN(CC2CCCCC2)C(=O)c2ccccc21, the MIC is reported as “inactive”.
With C=CCN1C(=O)CN(CC2CCNCC2)C(=O)c2ccccc21 the MIC was “inactive”.

Same assay, conditions: S427, 48 h
O=c1c2cc(Cl)ccc2n(Cc2ccc(-c3ccccc3)cc2)c(=O)n1CC1CCCCC1 was tested, and the MIC was 125 µM (≈ 57.4 µg/mL).
CCN1C(=O)CN(CC2CCCCC2)C(=O)c2ccccc21 was tested, and the MIC was 62.5 µM (≈ 18.8 µg/mL).
O=c1c2ccccc2n(Cc2ccccc2-c2ccccc2)c(=O)n1CC1CCCCC1 was tested, and the MIC was 7.8 µM (≈ 3.31 µg/mL).
Compound C=CCN1C(=O)CN(CC2CCNCC2)C(=O)c2cc(Cl)ccc21 has an MIC of 250 µM (≈ 87 µg/mL).
Cn1c(=O)n(CC2CCCCC2)c(=O)c2cc(Cl)ccc21 was tested, and the MIC was 31.2 µM (≈ 9.57 µg/mL).
Compound CCn1c(=O)n(CC2CCCCC2)c(=O)c2cc(Cl)ccc21 has an MIC of 15.6 µM (≈ 5 µg/mL).
O=C1c2cc(Cl)ccc2N(Cc2ccccc2)C(=O)CN1CC1CCCCC1 showed an MIC of 15.6 µM (≈ 6.19 µg/mL).
Compound CCCCN1C(=O)CN(CC2CCCCC2)C(=O)c2cc(Cl)ccc21 has an MIC of 15.6 µM (≈ 5.66 µg/mL).
With O=C1c2ccccc2N(Cc2ccccc2)C(=O)CN1CC1CCNCC1 the MIC was 250 µM (≈ 90.9 µg/mL).
In the case of CCCCN1C(=O)CN(CC2CCNCC2)C(=O)c2cc(Cl)ccc21, the MIC is reported as 250 µM (≈ 91 µg/mL).
CCOC(=O)CN1C(=O)CN(CC2CCCCC2)C(=O)c2cc(Cl)ccc21 was tested, and the MIC was 62.5 µM (≈ 24.6 µg/mL).
C=CCN1C(=O)CN(CC2CCCCC2)C(=O)c2cc(Cl)ccc21 showed an MIC of 62.5 µM (≈ 21.7 µg/mL).
CC(C)(C)OC(=O)N1CCC(Cn2c(=O)c3ccccc3n(Cc3ccccc3-c3ccccc3)c2=O)CC1 gave an MIC of 125 µM (≈ 65.7 µg/mL).
Work on O=c1c2cc(Cl)ccc2n(Cc2ccc(-c3ccccc3)cc2)c(=O)n1CC1CCNCC1 yielded an MIC of 0.97 µM (≈ 0.446 µg/mL).
O=C1c2cc(Cl)ccc2N(Cc2ccccc2-c2ccccc2)C(=O)CN1CC1CCCCC1 gave an MIC of 7.8 µM (≈ 3.69 µg/mL).
CCCN1C(=O)CN(CC2CCCCC2)C(=O)c2ccccc21 gave an MIC of 62.5 µM (≈ 19.7 µg/mL).
O=C1c2ccccc2N(Cc2ccccc2-c2ccccc2)C(=O)CN1CC1CCNCC1 gave an MIC of 31.2 µM (≈ 13.7 µg/mL).
O=C1c2ccccc2N(CC2CC2)C(=O)CN1CC1CCCCC1 showed an MIC of 62.5 µM (≈ 20.4 µg/mL).
O=c1c2cc(Cl)ccc2n(Cc2ccccc2-c2ccccc2)c(=O)n1CC1CCCCC1 was tested, and the MIC was 62.5 µM (≈ 28.7 µg/mL).
O=c1c2cc(Cl)ccc2n(Cc2ccccc2)c(=O)n1CC1CCNCC1 showed an MIC of 15.6 µM (≈ 5.99 µg/mL).
CN1C(=O)CN(CC2CCCCC2)C(=O)c2ccccc21 showed an MIC of 125 µM (≈ 35.8 µg/mL).
For CCOC(=O)CN1C(=O)CN(CC2CCCCC2)C(=O)c2ccccc21, the MIC was 125 µM (≈ 44.8 µg/mL).
For Cn1c(=O)n(CC2CCCCC2)c(=O)c2ccccc21, the MIC was 62.5 µM (≈ 17 µg/mL).
With O=C1c2cc(Cl)ccc2N(Cc2ccc(-c3ccccc3)cc2)C(=O)CN1CC1CCCCC1 the MIC was 3.9 µM (≈ 1.84 µg/mL).
Compound CC(C)(C)OC(=O)N1CCC(Cn2c(=O)c3cc(Cl)ccc3n(Cc3ccccc3)c2=O)CC1 has an MIC of 62.5 µM (≈ 30.2 µg/mL).
Compound CN1C(=O)CN(CC2CCCCC2)C(=O)c2cc(Cl)ccc21 has an MIC of 62.5 µM (≈ 20.1 µg/mL).
CCCCN1C(=O)CN(CC2CCCCC2)C(=O)c2ccccc21 gave an MIC of 31.2 µM (≈ 10.3 µg/mL).
In the case of O=C1c2ccccc2N(Cc2ccccc2)C(=O)CN1CC1CCCCC1, the MIC is reported as 31.2 µM (≈ 11.3 µg/mL).
Compound C=CCN1C(=O)CN(CC2CCCCC2)C(=O)c2ccccc21 has an MIC of 125 µM (≈ 39.1 µg/mL).
CC(C)(C)OC(=O)N1CCC(Cn2c(=O)c3cc(Cl)ccc3n(Cc3ccccc3-c3ccccc3)c2=O)CC1 showed an MIC of 7.8 µM (≈ 4.37 µg/mL).
CCn1c(=O)n(CC2CCCCC2)c(=O)c2ccccc21 was tested, and the MIC was 31.2 µM (≈ 8.93 µg/mL).
In the case of O=C1c2cc(Cl)ccc2N(CC2CC2)C(=O)CN1CC1CCCCC1, the MIC is reported as 31.2 µM (≈ 11.3 µg/mL).
In the case of O=c1c2cc(Cl)ccc2n(Cc2ccccc2)c(=O)n1CC1CCCCC1, the MIC is reported as 62.5 µM (≈ 23.9 µg/mL).
CCOC(=O)Cn1c(=O)n(CC2CCCCC2)c(=O)c2ccccc21 gave an MIC of 31.2 µM (≈ 10.8 µg/mL).
With O=c1c2ccccc2n(Cc2ccccc2)c(=O)n1CC1CCCCC1 the MIC was 15.6 µM (≈ 5.44 µg/mL).
Compound CCCCn1c(=O)n(CC2CCCCC2)c(=O)c2cc(Cl)ccc21 has an MIC of 62.5 µM (≈ 21.8 µg/mL).
Work on CCOC(=O)Cn1c(=O)n(CC2CCCCC2)c(=O)c2cc(Cl)ccc21 yielded an MIC of 250 µM (≈ 94.7 µg/mL).
O=C1c2ccccc2N(Cc2ccccc2-c2ccccc2)C(=O)CN1CC1CCCCC1 was tested, and the MIC was 125 µM (≈ 54.8 µg/mL).
O=c1c2ccccc2n(Cc2ccccc2-c2ccccc2)c(=O)n1CC1CCNCC1 showed an MIC of 3.9 µM (≈ 1.66 µg/mL).
With CCN1C(=O)CN(CC2CCCCC2)C(=O)c2cc(Cl)ccc21 the MIC was 62.5 µM (≈ 20.9 µg/mL).
CCCCN1C(=O)CN(CC2CCNCC2)C(=O)c2ccccc21 showed an MIC of 62.5 µM (≈ 20.6 µg/mL).
O=C1c2cc(Cl)ccc2N(Cc2ccccc2)C(=O)CN1CC1CCNCC1 was tested, and the MIC was 125 µM (≈ 49.7 µg/mL).
For O=C1c2cc(Cl)ccc2N(Cc2ccccc2-c2ccccc2)C(=O)CN1CC1CCNCC1, the MIC was 7.8 µM (≈ 3.7 µg/mL).
O=c1c2cc(Cl)ccc2n(Cc2ccccc2-c2ccccc2)c(=O)n1CC1CCNCC1 showed an MIC of 0.97 µM (≈ 0.446 µg/mL).
Compound CCCN1C(=O)CN(CC2CCCCC2)C(=O)c2cc(Cl)ccc21 has an MIC of 31.2 µM (≈ 10.9 µg/mL).
O=C1c2ccccc2N(Cc2ccc(-c3ccccc3)cc2)C(=O)CN1CC1CCCCC1 was tested, and the MIC was 7.8 µM (≈ 3.42 µg/mL).
CC(C)(C)OC(=O)N1CCC(Cn2c(=O)c3cc(Cl)ccc3n(Cc3ccc(-c4ccccc4)cc3)c2=O)CC1 showed an MIC of 125 µM (≈ 70 µg/mL).
